# ChEMBL document CHEMBL1926588, “Sulfur and selenium derivatives of quinazoline and pyrido[2,3-d]pyrimidine: synthesis and study of their potential cytotoxic activity in vitro” (Eur J Med Chem, 2012)
# Key:
# HT-29 = experiment: Cytotoxicity against human HT-29 cells after 72 hrs by MTT assay; format: functional; settings: HT-29, 72 h; for CC50: read-out: LC50 (the source's name)
# In short: (§1)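 MTT read-out after 72 h exposure at 37 °C in humidified 5% CO2, with five concentrations between 0.01 and 100. GI50 is 50% growth reduction versus untreated controls, TGI is complete growth inhibition, and LC50 is the concentration killing 50% of cells. Minimum three independent experiments.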
# [1] = Cytotoxicity against human BEAS2B cells after 72 hrs by MTT assay; format: cell-based, BEAS-2B; settings: for GI50 at 72 h: BEAS2B cells; for LC50 / TGI: beas-2b, 72 h; in short: as §1
# MCF7 = experiment: Cytotoxicity against human MCF7 cells after 72 hrs by MTT assay; format: functional; settings: MCF7, 72 h; in short: as §1
# [2] = Cytotoxicity against human 184B5 cells after 72 hrs by MTT assay; format: cell-based; settings: for GI50 at 72 h: 184B5 cells; for LC50 / TGI: 184b5, 72 h; in short: as §1
# CCRF-CEM = experiment: Cytotoxicity against human CCRF-CEM cells after 72 hrs by MTT assay; format: functional; settings: for CC50: read-out: LC50 (the source's name); in short: as §1
# [3] = Cytotoxicity against human HTB-54 cells after 72 hrs by MTT assay; format: functional; settings: HTB-54, 72 h; for CC50: read-out: LC50 (the source's name); in short: as §1
SMILES,GI50 (HT-29),TGI (HT-29),CC50 (HT-29),GI50 at 72 h [1],LC50 [1],TGI [1],GI50 (MCF7),LC50 (MCF7),TGI (MCF7),GI50 at 72 h [2],LC50 [2],TGI [2],GI50 (CCRF-CEM),TGI (CCRF-CEM),CC50 (CCRF-CEM),GI50 [3],TGI [3],CC50 [3]
Nc1nc([SeH])nc2ccccc12,52.2 µM,> 100 µM,> 100 µM,0.08 µM,> 100 µM,> 100 µM,0.15 µM,> 100 µM,> 100 µM,0.69 µM,80.37 µM,36.65 µM,25.7 µM,52.4 µM,79.1 µM,0.04 µM,3.63 µM,> 100 µM
CCCCC[Se]c1nc(NCc2ccc(SC)cc2)c2ccccc2n1,83.6 µM,> 100 µM,> 100 µM,34.7 µM,> 100 µM,88.21 µM,34.7 µM,95.3 µM,65 µM,57.4 µM,> 100 µM,> 100 µM,35 µM,83.9 µM,> 100 µM,40.4 µM,81.3 µM,> 100 µM
CSc1nc(NCc2ccccc2)c2ccccc2n1,36.5 µM,> 100 µM,> 100 µM,38.9 µM,> 100 µM,88.24 µM,41.5 µM,> 100 µM,82.8 µM,28.9 µM,> 100 µM,> 100 µM,87.9 µM,> 100 µM,> 100 µM,37.9 µM,82.3 µM,> 100 µM
COc1ccc(CNc2nc([Se]C)nc3ccccc23)cc1,73.6 µM,> 100 µM,> 100 µM,> 100 µM,> 100 µM,> 100 µM,42.2 µM,> 100 µM,98.6 µM,75.6 µM,> 100 µM,> 100 µM,> 100 µM,> 100 µM,> 100 µM,33 µM,> 100 µM,> 100 µM
CSc1nc(Nc2ccccc2)c2ccccc2n1,65.8 µM,> 100 µM,> 100 µM,54.8 µM,> 100 µM,> 100 µM,78.4 µM,> 100 µM,> 100 µM,> 100 µM,> 100 µM,> 100 µM,74.6 µM,> 100 µM,> 100 µM,55.8 µM,> 100 µM,> 100 µM
CSc1ccc(CNc2nc([Se]C)nc3ccccc23)cc1,72.7 µM,> 100 µM,> 100 µM,35.9 µM,> 100 µM,78.54 µM,54.1 µM,> 100 µM,> 100 µM,37.1 µM,> 100 µM,> 100 µM,48.7 µM,86.9 µM,> 100 µM,37.9 µM,72.4 µM,> 100 µM
Nc1nc([SeH])nc2ncccc12,36.3 µM,89.6 µM,> 100 µM,5.89 µM,> 100 µM,87.73 µM,37.3 µM,> 100 µM,> 100 µM,5.2 µM,74.98 µM,31.05 µM,30.9 µM,61.5 µM,92.1 µM,44.3 µM,96.6 µM,> 100 µM
C[Se]c1nc(NCc2ccccc2)c2ccccc2n1,42.8 µM,81 µM,> 100 µM,0.57 µM,78.3 µM,36.96 µM,15.8 µM,> 100 µM,67 µM,3.72 µM,73.66 µM,12.41 µM,39.8 µM,61.6 µM,83.5 µM,74.6 µM,> 100 µM,> 100 µM
CSc1nc(NCCc2ccccc2)c2ccccc2n1,29.2 µM,87.4 µM,> 100 µM,41.9 µM,> 100 µM,94.8 µM,80.3 µM,> 100 µM,> 100 µM,8.3 µM,88.58 µM,46.88 µM,32.9 µM,72.8 µM,> 100 µM,50.6 µM,> 100 µM,> 100 µM
Sc1nc(NCc2ccccc2)c2ccccc2n1,10.1 µM,63.5 µM,> 100 µM,66.3 µM,> 100 µM,> 100 µM,27.2 µM,> 100 µM,> 100 µM,49.6 µM,> 100 µM,> 100 µM,82.4 µM,> 100 µM,> 100 µM,15.2 µM,> 100 µM,> 100 µM
CSc1nc(NCc2ccc([Se]C)cc2)c2ccccc2n1,> 100 µM,> 100 µM,> 100 µM,73.5 µM,> 100 µM,> 100 µM,36.4 µM,> 100 µM,> 100 µM,70.3 µM,> 100 µM,> 100 µM,63.3 µM,> 100 µM,> 100 µM,57 µM,> 100 µM,> 100 µM
COc1ccc(CNc2nc(SC)nc3ncccc23)cc1,> 100 µM,> 100 µM,> 100 µM,58.5 µM,> 100 µM,> 100 µM,48.1 µM,> 100 µM,> 100 µM,34.2 µM,> 100 µM,69.77 µM,> 100 µM,> 100 µM,> 100 µM,> 100 µM,> 100 µM,> 100 µM
CCCCC[Se]c1nc(N)c2ccccc2n1,40.3 µM,> 100 µM,> 100 µM,52.2 µM,> 100 µM,> 100 µM,28.6 µM,90.4 µM,59.5 µM,15.3 µM,71.85 µM,43.6 µM,34.8 µM,68 µM,> 100 µM,34.6 µM,84 µM,> 100 µM
COc1ccc(CNc2nc(S)nc3ccccc23)cc1,6.49 µM,28.6 µM,63.9 µM,6.13 µM,70.18 µM,32.5 µM,7.08 µM,78.4 µM,36.5 µM,7.83 µM,69.23 µM,36.55 µM,10.4 µM,41 µM,71.6 µM,13.5 µM,45.5 µM,77.6 µM
CSc1nc(NCCCCc2ccccc2)c2ccccc2n1,> 100 µM,> 100 µM,> 100 µM,6.81 µM,> 100 µM,> 100 µM,32 µM,95.9 µM,64 µM,28.5 µM,78.6 µM,53.55 µM,47 µM,> 100 µM,> 100 µM,> 100 µM,> 100 µM,> 100 µM
COc1ccc(CNc2nc(SC)nc3ccccc23)cc1,70.2 µM,> 100 µM,> 100 µM,21.7 µM,> 100 µM,96.24 µM,30.9 µM,> 100 µM,85.1 µM,85.6 µM,> 100 µM,> 100 µM,93.7 µM,> 100 µM,> 100 µM,93.7 µM,> 100 µM,> 100 µM
CCCCC[Se]c1nc([Se]CCCCC)c2cccnc2n1,> 100 µM,> 100 µM,> 100 µM,> 100 µM,> 100 µM,> 100 µM,40.8 µM,94.6 µM,67.7 µM,52.8 µM,> 100 µM,> 100 µM,> 100 µM,> 100 µM,> 100 µM,15.2 µM,60.5 µM,> 100 µM
[SeH]c1nc([SeH])c2cccnc2n1,–,–,–,–,–,–,9.83 µM,82.7 µM,46.1 µM,0.71 µM,67.5 µM,8.26 µM,–,–,–,4.03 µM,7.93 µM,68.4 µM
COc1cc([C@@H]2c3cc4c(cc3[C@@H](O[C@@H]3O[C@@H]5CO[C@@H](C)O[C@H]5[C@H](O)[C@H]3O)[C@H]3COC(=O)[C@H]23)OCO4)cc(OC)c1O [ETOPOSIDE],–,> 100 µM,> 100 µM,–,–,–,–,–,> 100 µM,–,–,–,12.6 µM,50.1 µM,> 100 µM,–,–,–
